APJ agonist – APJ receptor agonism. CHO-K1 APJ PathHunter beta-arrestin, luminescence; 0% DMSO wells, 100% apelin. 330,000 tested, 0.11% active. AID 2520. P35414. activation, % at 20 µM;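 active means activation more than six SD over the plate average, tested at 20 µM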;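 further: 0% = DMSO alone and 100% = apelin-13 at 10 nM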
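Incubation: overnight seeding, 90 min compound at 25 °C, 1 h detection; test system: PathHunter CHO-K1 APJ (AGTRL-1) beta-arrestin reporter cells; amount: 1000 cells/well; doses: one dose, 20 µM compound, 1% DMSO; measured by: beta-gal luminescence; measure: agonist-driven arrestin binding to APJ; benchmarks: negative DMSO alone, positive Apelin-13 at 10 nM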
APJ antag – blocks the human apelin receptor APJ; 330,000 tested, 0.32% active; inhibition, % at 20 µM; CHO-K1 APJ beta-arrestin complementation, luminescence; P35414;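 active means inhibition above about 40% at 20 µM, limit read from the data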;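 further: cells challenged with 10 nM apelin-13 agonist together with compound; plate controls were apelin-13 plus DMSO wells for no effect and DMSO wells lacking apelin-13 for full effect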
CXCR6 block – blocks human CXCR6 beta-arrestin recruitment | CHO-K1 PathHunter CXCR6 beta-arrestin, luminescence | inhibition, % at 20 µM | 360,000 tested, 0.36% active; in the data active means inhibition above about 34%, passing the limit was not always enough;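 further: antagonist mode with CXCL16 agonist at 10 nM final; 0% = 10 nM CXCL16 with DMSO and 100% = unstimulated wells without agonist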
Target sequence (O00574 whole entry, looked up): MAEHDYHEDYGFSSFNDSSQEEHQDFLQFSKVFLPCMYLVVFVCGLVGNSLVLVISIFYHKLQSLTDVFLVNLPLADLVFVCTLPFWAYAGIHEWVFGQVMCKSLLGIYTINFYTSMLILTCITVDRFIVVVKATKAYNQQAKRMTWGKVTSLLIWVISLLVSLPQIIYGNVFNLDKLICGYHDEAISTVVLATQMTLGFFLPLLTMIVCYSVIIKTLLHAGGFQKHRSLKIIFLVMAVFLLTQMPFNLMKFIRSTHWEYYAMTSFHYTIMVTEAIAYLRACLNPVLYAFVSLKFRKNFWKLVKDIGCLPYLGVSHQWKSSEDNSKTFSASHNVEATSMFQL
EBI2 block – blocks human EBI2 receptor beta-arrestin signaling | P32249 | EBI2 beta-arrestin recruitment, luminescence, 7a,25-OHC stimulated | inhibition, % at 5 µM | 360,000 tested, 0.81% active; in the data active means inhibition above about 38%;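 further: enzyme fragment complementation signal reports receptor beta-arrestin coupling in cells; 0% = agonist plus DMSO wells and 100% = wells without agonist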
hiPSC survival – hiPSC single-cell survival enhancement | ATPlite luminescence; 100% = ROCK inhibitor wells, 0% = DMSO | 360,000 tested, 0.044% active | AID 602274 | survival enhancement, % at 20 µM; in the data active means survival enhancement above about 18%;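 further: cells exposed to compounds for 16 hours before the ATP read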
CCR6 antag – antagonists of human CCR6 receptor; CHO-K1 CCR6 PathHunter beta-arrestin, luminescence, CCL20-stimulated; AID 493098; P51684; inhibition, % at 20 µM; 340,000 tested, 0.49% active;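 active means compounds whose inhibition of the agonist-driven luminescence signal at 20 µM reaches about 50%, limit read from the data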;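 further: cells stimulated with CCL20 at 14 nM final; plate controls were DMSO with CCL20 for no effect and DMSO without agonist for full effect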
The depositor's hits bear a star; x = no result given. Most compounds without a hit are left out; they make up all but 1.5% or so of the library.

SMILES	APJ agonist	APJ antag	CXCR6 block	EBI2 block	hiPSC survival	CCR6 antag
CCCCCCCCCCn1c2c(c(=N)c3c1CCC3)CCC2	-4	27	-11	-7	-5	19
COc1ccc(C(C[N+](=O)[O-])C2(c3ccc(OC)c(OC)c3)C(=O)c3ccccc3C2=O)cc1 (stereo not drawn)	x	x	29	-22	-4	59*
O=C(Nc1ccc2[nH]ncc2c1)C1CCC1	-3	-4	4	1	2	-6
O=C1C(Nc2ccc(O)cc2)=C/C(=N/S(=O)(=O)c2cccs2)c2ccccc21	x	x	34	20	-5	59*
Cc1ccc(CNC(=S)Nc2cc(C(=O)O)ccc2C)cc1	-1	8	0	5	0	-7
CC(=O)c1ccc(OCC(=O)OCC(=O)N(CC(C)C)c2c(N)n(Cc3ccccc3)c(=O)[nH]c2=O)cc1	-4	-31	12	7	1	11
COc1ccc(-c2cc(C3CCN(Cc4ccc([N+](=O)[O-])cc4)CC3)[nH]n2)cc1	-3	-32	-8	33	-1	9
O=C1/C(=C/c2ccncc2)CCC/C1=C\c1ccncc1	x	x	22	0	90*	35
O=C(Nc1nnc(-c2cccs2)o1)c1cccc(C(F)(F)F)c1	-2	0	44*	-6	0	44
CS(=O)(=O)c1nc(-c2ccc(Br)cc2)cc(-c2ccccc2)c1C#N	8	-30	-6	81*	-5	-18
Nc1c(C(=O)Nc2ccccc2)sc2nc3c(c(-c4ccco4)c12)CCC3	22	-19	10	20	1	6
O=C(O)COc1ccc2nsnc2c1Cl	-2	-15	-11	0	0	-9
O=c1c(Cl)c(Cl)cnn1Cc1nnc(-c2ccccc2Br)o1	-5	22	-4	25	26*	-3
CC(=O)Nc1ccc(NC(=O)C2CC(=O)N(Cc3ccco3)C2)cc1 (stereo not drawn)	-2	19	5	-3	0	5
COc1ccccc1CCNC(=O)c1cccc(S(=O)(=O)N2CCc3ccccc3C2)c1	3	-9	7	6	0	17
CC(=O)c1ccc(N(CC(=O)NCCc2ccccc2)C(=O)c2csnn2)cc1	-3	3	4	-2	2	0
Cc1ccc(OCC(=O)NNC(=S)NC(=O)c2cccs2)c(C)c1	-7	10	37	-9	0	55*
CCCc1cc(C(=O)Nc2ccc(OC)cc2[N+](=O)[O-])cs1	5	-32	-19	-6	0	0
Cc1ccc(NC(=O)Nc2nnc(Cc3ccc([N+](=O)[O-])cc3)s2)cc1	3	-14	-1	-10	0	62*
O=C(NCC(=O)N1CC=C(c2ccccc2)CC1)c1ccc(F)cc1	-5	8	9	1	-1	8
O=C(Nc1ccccc1)C1=C(c2ccccc2)S(=O)(=O)CCS1(=O)=O	x	x	38	31	-1	51*
O=C(COc1ccccc1)Nc1nc(-c2ccncc2)cs1	2	-12	-1	-2	34*	7
COc1cccc(C(C[N+](=O)[O-])c2c(C)[nH]n(-c3ccccc3)c2=O)c1 (stereo not drawn)	4	-12	8	-36	2	12
CCn1c(SCC(=O)NC2CCCCC2)nnc1-c1cccs1	-1	17	0	-6	3	0
Cc1cccc(/C(N)=N/OC(=O)Cc2cccc3ccccc23)c1	0	-14	-14	3	-3	-10
SMILES	APJ agonist	APJ antag	CXCR6 block	EBI2 block	hiPSC survival	CCR6 antag
CC(C)(C)c1cnnn1-c1ccc(C(=O)CCl)cc1	-4	20	12	8	-4	65*
CN(C)c1ccc(C2/C(=C(/O)c3ccc(Br)cc3)C(=O)C(=O)N2C)cc1 (stereo not drawn)	-3	10	2	2	0	-2
CCc1ccc2nc(SCC(=O)N3CC(=O)Nc4ccccc43)c(C#N)cc2c1	0	-4	2	49*	3	11
Oc1ccc2ccccc2c1N=Nc1ccccc1F	-2	-8	11	-4	0	33
Cc1ccc(Cc2cnc(NC(=O)/C(C#N)=C/c3ccc(-c4ccc([N+](=O)[O-])cc4)o3)s2)cc1	-11	38	39	14	-1	59*
NNC(=O)CSc1cccc2cccnc12	2	-15	-4	-15	1	-7
CC(=O)SC(C[N+](=O)[O-])c1cn(C(C)=O)c2ccccc12 (stereo not drawn)	-7	-1	55*	-7	-3	76*
CCOc1ccc2nc(N3C(=O)CNC3=S)sc2c1	-4	13	32	-17	-1	60*
O=S(=O)(O)c1cccc2c(N=Nc3ccc(O)c4ncccc34)cccc12	x	x	37*	11	0	x
Oc1c(Cl)cc(Cl)cc1CNc1ccc(Br)cn1	10	2	5	0	2	-4
Cc1cc(SCC(=O)Nc2ccc3[nH]c(=O)[nH]c3c2)nc2ccccc12	-1	-4	-3	4	-1	9
CCN1/C(=c2/s/c(=C3/C(=O)N(c4ccccc4)N=C3C)n(CC)c2=O)C=Cc2ccccc21	-2	11	10	-1	1	52*
CCOc1ccc(NC(=S)Nc2ccc3nsnc3c2)cc1	-3	-3	-3	53*	0	21
COc1ccc(/C=N/OCC(=O)NC(c2ccccc2)c2ccccc2)c(OC)c1	-1	-6	-7	20	-2	17
CCCCN(CCCC)Cc1cc(=O)oc2cc(OC)c(Cl)cc12	x	x	-6	9	-1	x
CCC(=O)N1CCN(c2cc(C)ccc2C)CC1	-8	17	2	4	0	-8
O=C(/C=C/c1ccc(NC(=O)c2ccccc2-c2ccccc2C(=O)O)cc1)c1ccccc1	-2	-13	-1	3	-1	5
Cc1cnc(NC(=O)c2ccc(-c3ccc([N+](=O)[O-])cc3)o2)s1	1	-20	6	-5	0	1
O=C(O)c1cccc2c1/C(=N/Nc1ccc([N+](=O)[O-])cc1[N+](=O)[O-])c1ccccc1-2	-5	15	24	19	1	53*
COc1ccccc1NC(=O)COc1ccc(/C=N/NC(=O)CSCc2ccc(Cl)cc2)cc1	-4	64*	6	15	-4	2
O=[N+]([O-])c1ccc(N/N=C/c2cccc(O)c2O)c(S(=O)(=O)N2CCOCC2)c1	-7	58*	55*	41*	0	72*
CC1CCN(C(=O)/C(=C/c2ccccc2Cl)c2ccccc2)CC1	-1	5	2	-1	3	8
CCOc1ccc(N2C(=O)CC(Sc3nnnn3-c3ccccc3)C2=O)cc1 (stereo not drawn)	x	x	52*	-1	0	x
O=C(CSCc1ccc(Cl)cc1)Nc1ccc(-c2nnc(-c3ccccc3)o2)cc1	1	45*	-17	-19	0	-14
O=C(CS(=O)(=O)Cc1ccccc1)N1CCN(c2ccccc2F)CC1	-7	13	2	1	1	2
